The species entered for assay [1] is Mus musculus. The experiment in a line: Inhibition of imidazole receptor 2 in mouse hippocampal neurons assessed as reduction in tPA-induced Erk1/2 activation at 30 uM pre-incubated for 4 hrs before tPA stimulation by ELISA. The following applies: Hippocampus. An outline of the steps:
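Primary mouse hippocampal neurons were stimulated with tPA (20 μg/mL, 1 h) with or without compound at 30 μM. Phospho-Erk1/2 was measured by ELISA with a phospho-specific antibody and normalized to total Erk1/2. Untreated cultures set the lower limit and tPA alone the upper limit.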

Assay [2] concerns Hippocampal neuron. Put plainly: (§1) Neuroprotective activity in mouse hippocampal neurons assessed as Abeta-induced neuronal apoptosis at 30 uM pre-incubated for 4 hrs before Abeta challenge for 72 hrs by TUNEL assay (reference value: 100%). It is filed as functional. The conditions noted are these: Hippocampus. An outline of the steps: (§2)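 Aggregated Aβ (20 μM, 72 h) was applied to primary mouse hippocampal neurons with or without compound at 30 μM. Apoptosis was scored by TUNEL as the percentage of positive nuclei among total nuclei, referred to Aβ alone (100%). Medium-only cells were the negative control and DNase the positive control. n = 4, mean ± SEM, two-tailed Student's test.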

Assay [3] can be described thus: Inhibition of radioligand binding to N-methyl D-aspartate receptor phencyclidine binding site at 10 uM. A digest of the protocol:
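Radioligand binding panel. Values are average percentages of inhibition of specific binding, measured against potent standard ligands for each target.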

For assay [4], the system named is Hippocampal neuron. Put plainly: Neuroprotective activity against Abeta-induced neuronal apoptosis in mouse hippocampal neurons assessed as reduction in DNA fragmentation at 30 uM pre-incubated for 4 hrs before Abeta challenge for 72 hrs by immunofluorescence microscopy. It is filed as functional, tissue-based. The conditions noted are these: Hippocampus. An outline of the steps: (§3)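 Primary mouse hippocampal neurons were exposed to Aβ (20 μM, 72 h) alone or with compound. Double immunofluorescence microscopy was then run for DNA fragmentation (TUNEL, green) and total neuronal nuclei (NeuN, red), with merged images. DNase-treated cells served as positive control.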

Assay [5] can be described thus: as §1. The format is functional, Hippocampus, Hippocampal neuron. An outline of the steps:
as §2

Assay [6] has as its system Hippocampal neuron. Put plainly: Neuroprotective activity against Abeta-induced neuronal apoptosis in mouse hippocampal neurons assessed as reduction in total neuronal nuclei level at 30 uM pre-incubated for 4 hrs before Abeta challenge for 72 hrs by immunofluorescence microscopy. It is filed as functional, tissue-based. The conditions noted are these: Hippocampus. An outline of the steps: as §3

For assay [7], the species on record is Rattus norvegicus. The experiment in a line: Displacement of [3H]2-BFI from rat imidazole receptor 2 in rat whole brain at 10 uM in presence of 1 uM yohimbine.
The species named for assay [8] is Rattus norvegicus. The experiment in a line: Displacement of [3H]idazoxan from rat cerebral cortex imidazole receptor 2 at 10 uM in presence of 1 uM yohimbine. The format is tissue-based. A general note: In a radioligand displacement assay an active substance lowers the binding of a labelled ligand.

This is an account of results in ChEMBL document CHEMBL2176910, “Identification of small molecule inhibitors of amyloid β-induced neuronal apoptosis acting through the imidazoline I(2) receptor” (J Med Chem, 2012).

Activity calls are given as the source filed them. No cut-off for these calls is given here.

A word on the inhibition: it is the change of the read-out against control, counted positive when it falls. Take `c1ccc(C2NCCc3ccccc32)cc1` (configuration not stated): the “inhibition of tPA-induced Erk1/2 activation (active/inactive call)” value (“inhibition … (active/inactive call)” for short) in assay [1] was “Active”. In addition, the result in assay [2] was inactive. For the same molecule, in assay [3], the inhibition was 69%.
Take `C[C@]12N[C@H](Cc3ccccc31)c1ccccc12`: in assay [1], the inhibition result is “Active”. Moreover, in assay [3], the inhibition was found to be 98%.
As for `c1csc(C2NCCc3ccccc32)c1` (configuration not stated), in assay [1], the “inhibition … (active/inactive call)” value is “Active”. Besides, the result in assay [2] was Active.
Regarding `CC12CC3CC(C)(C1)CC(N)(C3)C2` [MEMANTINE], the “inhibition … (active/inactive call)” value in assay [1] was “Active”. For the same molecule, the result in assay [4] and in assay [6] was Active. Further, the Activity in assay [5] is 42.3%. The inhibition in assay [3] is 92%.
As to `c1ccc(-c2ncc3cc(-n4ccnc4)ccc3n2)cc1`, the values for the inhibition in assay [7] and in assay [8] were 92% and 66%, respectively.
Turning to `CN1CCCC2(CCCNC2)C1` (configuration not stated), in assay [1], the “inhibition … (active/inactive call)” value was “Active”. Besides, the result in assay [2] was inactive.
For the molecule `c1ccc(C2NCCc3sccc32)cc1` (configuration not stated), in assay [1], the “inhibition … (active/inactive call)” value is “Active”. The result in assay [2] was Active.
As to `CN1CCn2cccc2C1c1ccccc1` (configuration not stated), the “inhibition … (active/inactive call)” value in assay [1] was “Active”. For the same molecule, the result in assay [2] was Active.
In the case of `CN1Cc2ccccc2C2CCc3ccccc3C21` (configuration not stated), the “inhibition … (active/inactive call)” value in assay [1] was “Active”. Moreover, the outcome in assay [2] was inactive.
